In brackets after ≈: the same amount, converted by molar mass.
Tests used:
Aspergillus niger [1] = assay: Fungicidal activity against Aspergillus niger ATCC 6275 incubated for 72 hrs followed by sub-culturing on broth malt medium and measured after 72 hrs; assay type: functional; conditions: ATCC 6275, 72 h
Procedure, shortened: (§1)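 After 72 h exposure in malt broth, 2 µL from test wells was subcultured into wells holding 100 µL broth and incubated a further 72 h at 28 °C. MFC is the lowest concentration with no visible growth, taken as 99.5% kill of the original inoculum. Three independent experiments in duplicate.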

Penicillium cyclopium [2] = assay: Fungicidal activity against Penicillium verrucosum var. cyclopium food isolate incubated for 72 hrs followed by sub-culturing on broth malt medium and measured after 72 hrs; assay type: functional; procedure, shortened: as §1
Aspergillus ochraceus [3] = assay: Antifungal activity against Aspergillus ochraceus ATCC 12066 after 72 hrs by microdilution technique; assay type: functional; conditions: ATCC 12066, 72 h
Procedure, shortened: (§2)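 Spores were washed off malt agar with 0.85% saline containing 0.1% Tween 80 and adjusted to about 1.0×10^5 per well. Compounds in 5% DMSO were serially diluted (0.001-1.0 mg/ml) in malt broth with inoculum. Plates were shaken at 160 rpm for 72 h at 28 °C. MIC is the lowest concentration without visible growth under a binocular microscope. Three independent experiments in duplicate.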

Micrococcus flavus [4] = assay: Bactericidal activity against Micrococcus flavus ATCC 10240 incubated for 24 hrs followed by re-plating on tryptic soy broth; assay type: functional; conditions: ATCC 10240, 24 h
Procedure, shortened: (§3)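 Bacteria were grown in tryptic soy broth, 1.0×10^4 CFU per well, with compounds in 5% DMSO at 0.001-1.0 mg/ml for 24 h at 37 °C. Then 10 µL was subcultured into fresh TSB. MBC is the lowest concentration showing no growth after subculture, taken as 99.5% kill of the original inoculum. Duplicates, repeated three times.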

Aspergillus versicolor [5] = assay: Fungicidal activity against Aspergillus versicolor ATCC 11730 incubated for 72 hrs followed by sub-culturing on broth malt medium and measured after 72 hrs; assay type: functional; conditions: ATCC 11730, 72 h; procedure, shortened: as §1
Aspergillus niger [6] = assay: Antifungal activity against Aspergillus niger ATCC 6275 after 72 hrs by microdilution technique; assay type: functional; conditions: ATCC 6275, 72 h; procedure, shortened: as §2
Salmonella typhimurium [7] = assay: Antibacterial activity against Salmonella typhimurium ATCC 13311 after 24 hrs by iodonitrotetrazolium chloride dye based microdilution method; assay type: functional, Salmonella enterica subsp. enterica serovar Typhimurium; conditions: Salmonella enterica, ATCC 13311, 24 h
Procedure, shortened: (§4)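 Fresh overnight cultures adjusted spectrophotometrically to 1×10^5 CFU/mL, giving 1.0×10^4 CFU per well in tryptic soy broth. Compounds were dissolved in 5% DMSO and tested at 0.001-1.0 mg/ml by serial dilution; 5% DMSO was the negative control. After 24 h at 37 °C, 0.2 mg/mL INT solution was added for 30 min at 37 °C and OD read at 655 nm. MIC is the lowest concentration giving significant growth inhibition versus the positive control. Duplicates, repeated three times.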

Escherichia coli [8] = assay: Bactericidal activity against Escherichia coli ATCC 35210 incubated for 24 hrs followed by re-plating on tryptic soy broth; assay type: functional; conditions: ATCC 35210, 24 h; procedure, shortened: as §3
Trichoderma viride [9] = assay: Antifungal activity against Trichoderma viride IAM 5061 after 72 hrs by microdilution technique; assay type: functional; conditions: IAM 5061, 72 h; procedure, shortened: as §2
Penicillium ochrochloron [10] = assay: Fungicidal activity against Penicillium ochrochloron ATCC 9112 incubated for 72 hrs followed by sub-culturing on broth malt medium and measured after 72 hrs; assay type: functional; conditions: ATCC 9112, 72 h; procedure, shortened: as §1
Listeria monocytogenes [11] = assay: Antibacterial activity against Listeria monocytogenes NCTC 7973 after 24 hrs by iodonitrotetrazolium chloride dye based microdilution method; assay type: functional; conditions: NCTC 7973, 24 h; procedure, shortened: as §4
Bacillus cereus [12] = assay: Antibacterial activity against Bacillus cereus clinical isolate after 24 hrs by iodonitrotetrazolium chloride dye based microdilution assay; assay type: functional; procedure, shortened: as §4
[13] = Antifungal activity against Penicillium funiculosum ATCC 36839 after 72 hrs by microdilution technique; assay type: functional; conditions: Talaromyces pinophilus, ATCC 36839, 72 h; procedure, shortened: as §2
Enterobacter cloacae [14] = assay: Bactericidal activity against Enterobacter cloacae incubated for 24 hrs followed by re-plating on tryptic soy broth; assay type: functional; procedure, shortened: as §3
Bacillus cereus [15] = assay: Bactericidal activity against Bacillus cereus clinical isolate incubated for 24 hrs followed by re-plating on tryptic soy broth; assay type: functional; procedure, shortened: as §3
[16] = Fungicidal activity against Penicillium funiculosum ATCC 36839 incubated for 72 hrs followed by sub-culturing on broth malt medium and measured after 72 hrs; assay type: functional; conditions: Talaromyces pinophilus, ATCC 36839, 72 h; procedure, shortened: as §1
Penicillium ochrochloron [17] = assay: Antifungal activity against Penicillium ochrochloron ATCC 9112 after 72 hrs by microdilution technique; assay type: functional; conditions: ATCC 9112, 72 h; procedure, shortened: as §2
Staphylococcus aureus [18] = assay: Bactericidal activity against Staphylococcus aureus ATCC 6538 incubated for 24 hrs followed by re-plating on tryptic soy broth; assay type: functional; conditions: ATCC 6538, 24 h; procedure, shortened: as §3
Escherichia coli [19] = assay: Antibacterial activity against Escherichia coli ATCC 35210 after 24 hrs by iodonitrotetrazolium chloride dye based microdilution method; assay type: functional; conditions: ATCC 35210, 24 h; procedure, shortened: as §4
Enterobacter cloacae [20] = assay: Antibacterial activity against Enterobacter cloacae clinical isolate after 24 hrs by iodonitrotetrazolium chloride dye based microdilution method; assay type: functional; procedure, shortened: as §4
Listeria monocytogenes [21] = assay: Bactericidal activity against Listeria monocytogenes NCTC 7973 incubated for 24 hrs followed by re-plating on tryptic soy broth; assay type: functional; conditions: NCTC 7973, 24 h; procedure, shortened: as §3
Trichoderma viride [22] = assay: Fungicidal activity against Trichoderma viride IAM 5061 incubated for 72 hrs followed by sub-culturing on broth malt medium and measured after 72 hrs; assay type: functional; conditions: IAM 5061, 72 h; procedure, shortened: as §1
Penicillium cyclopium [23] = assay: Antifungal activity against Penicillium verrucosum var. cyclopium food isolate after 72 hrs by microdilution technique; assay type: functional; procedure, shortened: as §2
Aspergillus fumigatus [24] = assay: Antifungal activity against Aspergillus fumigatus ATCC 1022 after 72 hrs by microdilution technique; assay type: functional; conditions: ATCC 1022, 72 h; procedure, shortened: as §2
Pseudomonas aeruginosa [25] = assay: Bactericidal activity against Pseudomonas aeruginosa ATCC 27853 incubated for 24 hrs followed by re-plating on tryptic soy broth; assay type: functional; conditions: ATCC 27853, 24 h; procedure, shortened: as §3
Pseudomonas aeruginosa [26] = assay: Antibacterial activity against Pseudomonas aeruginosa ATCC 27853 after 24 hrs by iodonitrotetrazolium chloride dye based microdilution method; assay type: functional; conditions: ATCC 27853, 24 h; procedure, shortened: as §4
Aspergillus ochraceus [27] = assay: Fungicidal activity against Aspergillus ochraceus ATCC 12066 incubated for 72 hrs followed by sub-culturing on broth malt medium and measured after 72 hrs; assay type: functional; conditions: ATCC 12066, 72 h; procedure, shortened: as §1
Aspergillus fumigatus [28] = assay: Fungicidal activity against Aspergillus fumigatus ATCC 1022 incubated for 72 hrs followed by sub-culturing on broth malt medium and measured after 72 hrs; assay type: functional; conditions: ATCC 1022, 72 h; procedure, shortened: as §1
Staphylococcus aureus [29] = assay: Antibacterial activity against Staphylococcus aureus ATCC 6538 after 24 hrs by iodonitrotetrazolium chloride dye based microdilution method; assay type: functional; conditions: ATCC 6538, 24 h; procedure, shortened: as §4
Salmonella typhimurium [30] = assay: Bactericidal activity against Salmonella typhimurium ATCC 13311 incubated for 24 hrs followed by re-plating on tryptic soy broth; assay type: functional, Salmonella enterica subsp. enterica serovar Typhimurium; conditions: Salmonella enterica, ATCC 13311, 24 h; procedure, shortened: as §3
Aspergillus versicolor [31] = assay: Antifungal activity against Aspergillus versicolor ATCC 11730 after 72 hrs by microdilution method; assay type: functional; conditions: ATCC 11730, 72 h; procedure, shortened: as §2
Micrococcus flavus [32] = assay: Antibacterial activity against Micrococcus flavus ATCC 10240 after 24 hrs by iodonitrotetrazolium chloride dye based microdilution method; assay type: functional; conditions: ATCC 10240, 24 h; procedure, shortened: as §4

SMILES | MFC (Aspergillus niger [1]) [×10⁻² mM] | MFC (Penicillium cyclopium [2]) [×10⁻² mM] | MIC (Aspergillus ochraceus [3]) [×10⁻² mM] | MBC (Micrococcus flavus [4]) [µM] | MFC (Aspergillus versicolor [5]) [×10⁻² mM] | MIC (Aspergillus niger [6]) [×10⁻² mM] | MIC (Salmonella typhimurium [7]) [µM] | MBC (Escherichia coli [8]) [µM] | MIC (Trichoderma viride [9]) [×10⁻² mM] | MFC (Penicillium ochrochloron [10]) [×10⁻² mM] | MIC (Listeria monocytogenes [11]) [µM] | MIC (Bacillus cereus [12]) [µM] | MIC [13] [×10⁻² mM] | MBC (Enterobacter cloacae [14]) [µM] | MBC (Bacillus cereus [15]) [µM] | MFC [16] [×10⁻² mM] | MIC (Penicillium ochrochloron [17]) [×10⁻² mM] | MBC (Staphylococcus aureus [18]) [µM] | MIC (Escherichia coli [19]) [µM] | MIC (Enterobacter cloacae [20]) [µM] | other results
CC1(C)c2ssc(=S)c2-c2ccccc2N1C(=O)CSC1=NCCS1 | 7.06 | 7.06 | 1.88 | 141 (≈ 59.9 µg/mL) | 7.06 | 3.53 | 106 (≈ 45 µg/mL) | 141 (≈ 59.9 µg/mL) | 1.88 | 7.06 | 106 (≈ 45 µg/mL) | 106 (≈ 45 µg/mL) | 3.53 | 141 (≈ 59.9 µg/mL) | 141 (≈ 59.9 µg/mL) | 7.06 | 3.53 | 141 (≈ 59.9 µg/mL) | 106 (≈ 45 µg/mL) | 70.7 (≈ 30 µg/mL) | MBC (Listeria monocytogenes [21]): 141 µM (≈ 59.9 µg/mL); MFC (Trichoderma viride [22]): 3.53 ×10⁻² mM; MIC (Penicillium cyclopium [23]): 3.53 ×10⁻² mM; MIC (Aspergillus fumigatus [24]): 3.53 ×10⁻² mM; MBC (Pseudomonas aeruginosa [25]): 141 µM (≈ 60 µg/mL); MIC (Pseudomonas aeruginosa [26]): 70.7 µM (≈ 30 µg/mL); MFC (Aspergillus ochraceus [27]): 3.53 ×10⁻² mM; MFC (Aspergillus fumigatus [28]): 7.06 ×10⁻² mM; MIC (Staphylococcus aureus [29]): 106 µM (≈ 45 µg/mL); MBC (Salmonella typhimurium [30]): 141 µM (≈ 60 µg/mL); MIC (Aspergillus versicolor [31]): 3.53 ×10⁻² mM; MIC (Micrococcus flavus [32]): 106 µM (≈ 45 µg/mL)
COc1ccc2c(c1)-c1c(ssc1=S)C(C)(C)N2C(=O)CSc1nc2ccccc2s1 | 2.98 | 2.98 | 1.59 | 59.7 (≈ 30 µg/mL) | 2.98 | 1.59 | 29.8 (≈ 15 µg/mL) | 59.7 (≈ 30 µg/mL) | 0.8 | 0.8 | 29.8 (≈ 15 µg/mL) | 29.8 (≈ 15 µg/mL) | 1.59 | 59.7 (≈ 30 µg/mL) | 59.7 (≈ 30 µg/mL) | 2.98 | 0.4 | 59.7 (≈ 30 µg/mL) | 29.8 (≈ 15 µg/mL) | 29.8 (≈ 15 µg/mL) | MBC (Listeria monocytogenes [21]): 59.7 µM (≈ 30 µg/mL); MFC (Trichoderma viride [22]): 1.59 ×10⁻² mM; MIC (Penicillium cyclopium [23]): 1.59 ×10⁻² mM; MIC (Aspergillus fumigatus [24]): 1.59 ×10⁻² mM; MBC (Pseudomonas aeruginosa [25]): 59.7 µM (≈ 30 µg/mL); MIC (Pseudomonas aeruginosa [26]): 29.8 µM (≈ 15 µg/mL); MFC (Aspergillus ochraceus [27]): 2.98 ×10⁻² mM; MFC (Aspergillus fumigatus [28]): 2.98 ×10⁻² mM; MIC (Staphylococcus aureus [29]): 29.8 µM (≈ 15 µg/mL); MBC (Salmonella typhimurium [30]): 59.7 µM (≈ 30 µg/mL); MIC (Aspergillus versicolor [31]): 1.59 ×10⁻² mM; MIC (Micrococcus flavus [32]): 29.8 µM (≈ 15 µg/mL)
